Source: PubChem
KCNQ1 pot = potentiators or activators of KCNQ1 channel, primary screen, cell-based, thallium flux, high-throughput; CHO-K1 KCNQ1, thallium flux FluxOR fluorescence; hits give high values; B-score at 10 µM; 0.35% of 310,000 active;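 active = fluorescence ratio B-score, a plate-corrected score, at least three library SD, with initial intensity B-score within 5 SD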
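Material: CHO-K1 cells stably expressing KCNQ1. Medium: assay buffer for compound exposure, DMSO matched across wells. Reagent: K+/Tl+ depolarizing stimulus. Compound dosing: single-concentration screen. Times: 37 °C overnight plating, 90-min dark dye load, 20-min compound pretreatment. Technique: FluxOR Tl+ flux fluorescence.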
KCNK9 block = KCNK9 potassium channel inhibitors, primary screen, HEK293 cells, thallium flux; Potassium channel subfamily K member 9 (Homo sapiens), Q9NPC2; FluxOR thallium flux fluorescence; hits give low values; B-score at 10 µM; 1.2% of 310,000 active;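 active = ratio B-score over 3 SD below the library mean, with starting fluorescence within 5 SD of its mean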;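 also: negative B-score means less thallium flux so channel inhibition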
KCNQ1 block = inhibitors of human KCNQ1 channel, primary screen, cell-based, thallium flux, high-throughput; CHO-K1 KCNQ1, FluxOR thallium flux fluorescence; hits give high values; B-score at 10 µM; 1.3% of 310,000 active; AID 2642, 2010;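 active = compounds whose thallium flux B-score, printed positive for inhibition, exceeds three library SD while starting fluorescence stays within three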;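 also: channel opened by potassium depolarization with thallium stimulus after 20 min compound exposure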
hERG rescue = hERG rescue from dofetilide block, primary screen, cell-based, CHO-hERG, FluxOR thallium flux, dofetilide IC70; Voltage-gated inwardly rectifying potassium channel KCNH2 (Homo sapiens), Q12809; dofetilide IC70 present; activation (rescue from dofetilide block), less the hit threshold, % at 10 µM; 0.51% of 310,000 active;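 active = activation above the mean of controls blocked by dofetilide plus 5 SD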;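 also: thallium influx through hERG after potassium depolarization seen as dye fluorescence rise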
Kir21 block = inhibitors of mouse Kir2.1 inward-rectifier potassium channel; HEK293-Kir2.1, FluxOR thallium flux fluorescence; hits give low values; AID 1672, 2009; 0.85% of 310,000 active; B-score at 10 µM;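 active = fluorescence ratio B-score at or below minus 3 SD of library scores, with starting-brightness B-score within 2 SD, cut at about -4.2 in these data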;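 also: channel flux triggered by added potassium and thallium sulfate stimulus; B-score of peak minus minimum fluorescence over baseline after thallium stimulus; more negative B-score means stronger Kir2.1 block with less thallium influx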
Target sequence (P35561 whole entry, looked up): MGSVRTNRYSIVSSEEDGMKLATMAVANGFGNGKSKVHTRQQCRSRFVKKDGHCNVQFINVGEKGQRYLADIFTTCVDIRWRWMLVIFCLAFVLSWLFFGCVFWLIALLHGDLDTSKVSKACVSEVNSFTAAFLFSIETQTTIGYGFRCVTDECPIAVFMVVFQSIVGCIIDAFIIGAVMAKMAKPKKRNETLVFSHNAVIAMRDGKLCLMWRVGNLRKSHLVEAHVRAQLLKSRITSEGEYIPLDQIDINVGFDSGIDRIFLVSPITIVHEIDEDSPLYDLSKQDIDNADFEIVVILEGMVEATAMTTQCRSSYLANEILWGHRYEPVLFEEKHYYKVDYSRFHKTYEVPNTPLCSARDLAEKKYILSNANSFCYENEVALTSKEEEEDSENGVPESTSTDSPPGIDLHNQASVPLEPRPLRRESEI
KCNK3 block = human KCNK3 channel inhibitors, primary screen, CHO cells, FluxOR thallium flux, B-score; Potassium channel subfamily K member 3 (Homo sapiens), O14649; FluxOR fluorescence; hits give low values; B-score at 10 µM; 0.84% of 340,000 active; AID 602410, 2012;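 active = B-score under library mean minus 4 SD, starting fluorescence ratio at most library mean plus 5 SD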;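 also: more negative B-score means stronger inhibition of thallium flux through KCNK3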
A number is an active result; n = inactive; x = not tested or not shown. Only some compounds are listed: those with a hit (about 3.7% of all), similar ones and a draw of the others.

SMILES	KCNQ1 pot	KCNK9 block	KCNQ1 block	hERG rescue	Kir21 block	KCNK3 block
NS(=O)(=O)c1cccc(C(=O)OCC(=O)NC2CCCc3ccccc32)c1 (configuration not stated)	x	x	x	x	x	n
Cc1ccc(N2NC(=O)/C(=C\c3cc4c(cc3[N+](=O)[O-])OCO4)C2=O)cc1C	n	n	n	n	-6.49	n
COc1ccc2[nH]c(=O)c(CN(Cc3nnnn3Cc3ccco3)C3CCCCC3)cc2c1	n	n	n	n	-4.5	n
Cc1cccc(C)c1NC(=O)CNC(=O)c1ccc2nc[nH]c2c1	n	n	n	n	n	n
Cc1ccc(Nc2c(-c3ccccn3)nc3cccc(C)n23)cc1	n	n	n	n	n	n
CC(C)(C)c1cnnn1-c1ccc(C(=O)CCl)cc1	n	n	n	n	-6.5	n
CCOC(=O)C1(CCc2ccccc2)CCN(Cc2ccc(O)cc2)CC1	n	n	n	n	-4.46	n
Cc1ccccc1NC(=S)N(CCc1c(C)[nH]c2ccc(F)cc12)Cc1ccncc1	n	n	n	n	n	n
CC(=O)c1c(C)nc2ccc(Br)cc2c1-c1ccccc1	n	n	n	n	n	n
CCc1noc(C)c1C(=O)N(C)CC(=O)Nc1ccc(OC)cc1	n	n	n	n	n	n
CC(C)(C)OC(=O)NCCCCCc1nnc(SCc2ccccc2)o1	n	n	n	n	n	n
CCOC(=O)c1c(NS(=O)(=O)Cc2ccccc2)sc2c1CCCC2	n	n	n	78.4	n	n
CC(=O)N/C(=C\c1ccccc1)C(=O)OCC(=O)N(C)C1CCS(=O)(=O)C1 (configuration not stated)	x	x	x	x	x	n
C=CCN(c1ccccc1C(=O)NCC(=O)O)S(=O)(=O)c1ccc(C)cc1	n	n	n	n	n	n
COC(=O)C1=NN(C(=O)c2ccc(Cl)cc2)C(O)(c2ccccc2)C1 (configuration not stated)	39	n	n	38	n	n
CC1CCCCN1C(=O)c1cccc(NC2=C(Cl)C(=O)N(Cc3ccccc3)C2=O)c1 (configuration not stated)	x	x	x	x	x	-11
CCCCCCCCC1=NCCc2c1[nH]c1ccccc21	n	n	8	n	-7.8	n
CC(C)Cn1nc(NC(=O)c2cccs2)c2cc3ccccc3nc21	n	-7	n	n	n	n
COc1ccc(CN2CCN(C(=O)Cn3ncn4cccc4c3=O)CC2)c(OC)c1OC	n	n	n	n	n	n
S=C(Nc1ccc(Br)cc1)N1CCn2cccc2C1c1cccnc1 (configuration not stated)	22	n	n	n	n	n
C=CCn1c(SCC(=O)c2ccc(Cl)cc2)nnc1-c1ccc2c(c1)OCO2	n	n	n	n	-5.4	n
c1ccc(Cn2nnc3c(N4CCN(Cc5ccc6c(c5)OCO6)CC4)ncnc32)cc1	n	n	n	n	n	n
O=S(=O)(Nc1ccc(S(=O)(=O)Nc2ncccn2)cc1)c1ccc(Cl)cc1	n	n	n	n	n	n
CCOC(=O)C1=NN(C(C)=O)C2(CC(=O)N(c3ccc(C)c(C)c3)C2=O)C1 (configuration not stated)	n	n	n	n	n	n
Cc1cc(C)c(S(=O)(=O)N2CCN=C2c2ccccc2)c(C)c1	n	n	n	n	n	n
CCOC(=O)C(=Cc1ccc2c(c1)OCO2)c1ccccc1	x	x	x	x	x	-9.8
COc1ccc(CN(C)CC(O)COc2ccc(C(=O)c3ccccc3)cc2)c(OC)c1OC (configuration not stated)	n	n	n	n	-4.28	n
O=S(=O)(Nc1ccc2cn[nH]c2c1)c1cc(Br)ccc1Br	x	x	x	x	x	n
CC(=O)n1cc(C(C[N+](=O)[O-])SCCN)c2ccccc21 (configuration not stated)	n	n	n	n	-13.4	n
